Source: ChEMBL document CHEMBL4400562, “Plumbagin Increases Paclitaxel-Induced Cell Death and Overcomes Paclitaxel Resistance in Breast Cancer Cells through ERK-Mediated Apoptosis Induction” (J Nat Prod, 2019)
Calls of active or inactive are those of the source. The calls are words filed in the database; no cut-off is given here.

Experiments:
[1] = test system: MDA-MB-468; test: Induction of apoptosis in human MDA-MB-468 cells at 1 nM after 24 hrs by Annexin V-phycoerythrin/7-AAD staining based flow cytometric analysis relative to control; format: functional
[2] = test system: MCF7; test: Induction of apoptosis in human MCF7 cells at 1 nM after 24 hrs by Annexin V-phycoerythrin/7-AAD staining based flow cytometric analysis relative to control; format: functional
[3] = test system: BT-474; test: Induction of apoptosis in human BT474 cells at 2 nM after 24 hrs by Annexin V-phycoerythrin/7-AAD staining based flow cytometric analysis relative to control; format: functional
[4] = molecular target: T1, Mitogen-activated protein kinase; ERK1/ERK2 (Homo sapiens) (UniProt P27361+P28482); test: Inhibition of ERK1/2 in human MCF7 cells assessed as reduction in EGF-induced phosphorylation of ERK1/2 level up to 1 uM preincubated for 24 hrs followed by EGF addition and measured after 30 mins by Western blot analysis; format: cell-based
[5] = molecular target: T1, Mitogen-activated protein kinase; ERK1/ERK2 (Homo sapiens); test: Inhibition of ERK1/2 in human MDA-MB-468 cells assessed as reduction in EGF-induced phosphorylation of ERK1/2 level up to 0.5 uM preincubated for 24 hrs followed by EGF addition and measured after 30 mins by Western blot analysis; format: cell-based
[6] = test system: BT-474; test: Induction of apoptosis in human BT474 cells up to 2.5 uM after 24 hrs in presence of 2 nM of paclitaxel by Annexin V-phycoerythrin/7-AAD staining based flow cytometric analysis relative to control; format: functional
Summary of the method: (§1)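 Cells were treated for 24 h with single agents or combinations, then washed in annexin-binding buffer and stained with annexin V-PE and 7-AAD for 30 min at 15 °C in the dark. Apoptotic fraction was read by flow cytometry. DMSO was 0.5% final. Data from at least three independent experiments, one-way ANOVA with Tukey's test.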

[7] = test system: MCF7/PTX; test: Potentiation of paclitaxel-induced apoptosis in paclitaxel-resistant human MCF7/PTX cells at 2 uM after 24 hrs by Annexin V-phycoerythrin/7-AAD staining based flow cytometric analysis; format: functional, cell-based; summary of the method: as §1
[8] = test system: BT-474; test: Synergistic cytotoxicity against human BT474 cells assessed as combination index at 1 to 5 uM after 24 hrs in presence of 0.1 to 20 nM of paclitaxel by MTT assay; format: functional
Summary of the method: (§2)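 The Chou–Talalay median-effect method was applied to 24 h MTT viability data. Five fixed-ratio plumbagin (μM)/paclitaxel (nM) combinations were used: for MCF-7 1/0.5, 2/1, 3/3, 4/5, 5/10. Cell-line-specific series were used for BT474 and MDA-MB-468. Single agents were run in parallel. CI was computed at several effect levels.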

[9] = test system: MDA-MB-468; test: Synergistic cytotoxicity against human MDA-MB-468 cells assessed as combination index at 0.5 to 2 uM after 24 hrs in presence of 5 to 20 nM of paclitaxel by MTT assay; format: functional; summary of the method: as §2
[10] = test system: MCF7; test: Cytotoxicity against human MCF7 cells assessed as reduction in cell viability after 24 hrs by MTT assay; details: MCF7, 24 h
[11] = test system: MCF7; test: Synergistic cytotoxicity against human MCF7 cells assessed as combination index at 1 to 5 uM after 24 hrs in presence of 0.5 to 10 nM of paclitaxel by MTT assay; format: functional; summary of the method: as §2
[12] = test system: MCF7/PTX; test: Induction of apoptosis in paclitaxel-resistant human MCF7/PTX cells at 3 uM after 24 hrs by Annexin V-phycoerythrin/7-AAD staining based flow cytometric analysis relative to control; format: functional; summary of the method: as §1
[13] = test system: MDA-MB-468; test: Induction of apoptosis in human MDA-MB-468 cells at 0.2 uM after 24 hrs in presence of 1 nM of paclitaxel by Annexin V-phycoerythrin/7-AAD staining based flow cytometric analysis relative to control; format: functional; summary of the method: as §1
[14] = test system: MDA-MB-468; test: Induction of apoptosis in human MDA-MB-468 cells at 0.5 uM after 24 hrs in presence of 1 nM of paclitaxel by Annexin V-phycoerythrin/7-AAD staining based flow cytometric analysis relative to control; format: functional; summary of the method: as §1
[15] = test system: MCF7; test: Induction of apoptosis in human MCF7 cells pre-treated with ERK1/2 siRNA at 2 uM in presence of 1 nM paclitaxel by Annexin V-phycoerythrin/7-AAD staining based flow cytometric analysis relative to control; format: functional, cell-based
Summary of the method: (§3)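 Cells were transiently transfected for 24 h with ERK1 and ERK2 siRNA (0.5 μg) or scrambled control siRNA, with knockdown checked by Western blot. Cells were then treated for 24 h with the combination, stained with annexin V-PE and 7-AAD, and analysed by flow cytometry. Apoptosis was compared against control-siRNA cells.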

[16] = molecular target: T1, Mitogen-activated protein kinase; ERK1/ERK2 (Homo sapiens); test: Inhibition of ERK1/2 in human BT474 cells assessed as reduction in paclitaxel-induced phosphorylation of ERK1/2 at Thr202/Tyr204 residues up to 2 uM preincubated for 1 hrs followed by 1 nM paclitaxel addition and measured after 30 mins by AlphaScreen analysis relative to control; format: cell-based
[17] = molecular target: T1, Mitogen-activated protein kinase; ERK1/ERK2 (Homo sapiens); test: Inhibition of ERK1/2 in human MDA-MB-468 cells assessed as reduction in EGF-induced phosphorylation of ERK1/2 at Thr202/Tyr204 residues up to 1 uM preincubated for 1 hrs followed by EGF addition and measured after 30 mins by AlphaScreen analysis relative to control; format: cell-based
[18] = molecular target: T1, Mitogen-activated protein kinase; ERK1/ERK2 (Homo sapiens); test: Inhibition of ERK1/2 in human BT474 cells assessed as reduction in EGF-induced phosphorylation of ERK1/2 at Thr202/Tyr204 residues up to 2 uM preincubated for 1 hrs followed by EGF addition and measured after 30 mins by AlphaScreen analysis relative to control; format: cell-based
[19] = test system: BT-474; test: Induction of apoptosis in human BT474 cells pre-treated with ERK1/2 siRNA at 1.5 uM in presence of 2 nM paclitaxel by Annexin V-phycoerythrin/7-AAD staining based flow cytometric analysis relative to control; format: functional, cell-based; summary of the method: as §3
[20] = molecular target: T1, Mitogen-activated protein kinase; ERK1/ERK2 (Homo sapiens); test: Inhibition of ERK1/2 in human MCF7 cells assessed as reduction in paclitaxel-induced phosphorylation of ERK1/2 at Thr202/Tyr204 residues up to 3 uM preincubated for 1 hrs followed by 1 nM paclitaxel addition and measured after 30 mins by AlphaScreen analysis relative to control; format: cell-based
[21] = test system: MDA-MB-468; test: Induction of apoptosis in human MDA-MB-468 cells pre-treated with ERK1/2 siRNA at 0.2 uM in presence of 1 nM paclitaxel by Annexin V-phycoerythrin/7-AAD staining based flow cytometric analysis relative to control; format: functional; summary of the method: as §3
[22] = test system: MCF7; test: Induction of apoptosis in human MCF7 cells at 3 uM after 24 hrs by Annexin V-phycoerythrin/7-AAD staining based flow cytometric analysis relative to control; format: functional; summary of the method: as §1
[23] = molecular target: T1, Mitogen-activated protein kinase; ERK1/ERK2 (Homo sapiens); test: Inhibition of ERK1/2 in human MCF7 cells assessed as reduction in EGF-induced phosphorylation of ERK1/2 at Thr202/Tyr204 residues up to 3 uM preincubated for 1 hrs followed by EGF addition and measured after 30 mins by AlphaScreen analysis relative to control; format: cell-based
[24] = molecular target: T1, Mitogen-activated protein kinase; ERK1/ERK2 (Homo sapiens); test: Inhibition of ERK1/2 in paclitaxel-resistant human MCF7/PTX cells assessed as reduction in paclitaxel-induced phosphorylation of ERK1/2 at Thr202/Tyr204 residues up to 3 uM preincubated for 1 hrs followed by 1 nM paclitaxel addition and measured after 30 mins by AlphaScreen analysis; format: cell-based
[25] = test system: MCF7; test: Induction of apoptosis in human MCF7 cells up to 3 uM after 24 hrs in presence of 1 nM of paclitaxel by Annexin V-phycoerythrin/7-AAD staining based flow cytometric analysis relative to control; format: functional; summary of the method: as §1
[26] = molecular target: T1, Mitogen-activated protein kinase; ERK1/ERK2 (Homo sapiens); test: Inhibition of ERK1/2 in human BT474 cells assessed as reduction in EGF-induced phosphorylation of ERK1/2 level up to 1 uM preincubated for 24 hrs followed by EGF addition and measured after 30 mins by Western blot analysis; format: cell-based
[27] = molecular target: T1, Mitogen-activated protein kinase; ERK1/ERK2 (Homo sapiens); test: Inhibition of ERK1/2 in human MDA-MB-468 cells assessed as reduction in paclitaxel-induced phosphorylation of ERK1/2 at Thr202/Tyr204 residues up to 1 uM preincubated for 1 hrs followed by 1 nM paclitaxel addition and measured after 30 mins by AlphaScreen analysis relative to control; format: cell-based
[28] = test system: MCF7/PTX; test: Cytotoxicity against paclitaxel-resistant human MCF7/PTX cells assessed as reduction in cell viability after 24 hrs by MTT assay; format: functional, cell-based
Summary of the method: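 MTT viability after 24 h exposure. MCF-7/PTX cells were derived from MCF-7 by three months of culture in rising paclitaxel (0.4 to 6.0 nM). Cells grew in RPMI with 10% FBS at 37 °C, 5% CO2. Compounds were dissolved in DMSO, 0.5% final. At least three independent experiments.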

T1 sequence (P27361 whole entry, looked up): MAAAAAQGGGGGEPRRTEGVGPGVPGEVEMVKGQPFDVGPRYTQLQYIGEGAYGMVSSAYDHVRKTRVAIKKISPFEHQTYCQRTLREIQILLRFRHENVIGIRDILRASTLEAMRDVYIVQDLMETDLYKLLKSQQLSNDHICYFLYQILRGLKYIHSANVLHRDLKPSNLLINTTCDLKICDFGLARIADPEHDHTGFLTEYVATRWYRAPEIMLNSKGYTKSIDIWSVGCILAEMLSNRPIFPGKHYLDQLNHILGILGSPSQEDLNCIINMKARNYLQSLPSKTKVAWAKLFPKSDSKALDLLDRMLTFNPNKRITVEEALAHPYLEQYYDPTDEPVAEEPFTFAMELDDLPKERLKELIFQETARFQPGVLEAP
T1 sequence (P28482 whole entry, looked up): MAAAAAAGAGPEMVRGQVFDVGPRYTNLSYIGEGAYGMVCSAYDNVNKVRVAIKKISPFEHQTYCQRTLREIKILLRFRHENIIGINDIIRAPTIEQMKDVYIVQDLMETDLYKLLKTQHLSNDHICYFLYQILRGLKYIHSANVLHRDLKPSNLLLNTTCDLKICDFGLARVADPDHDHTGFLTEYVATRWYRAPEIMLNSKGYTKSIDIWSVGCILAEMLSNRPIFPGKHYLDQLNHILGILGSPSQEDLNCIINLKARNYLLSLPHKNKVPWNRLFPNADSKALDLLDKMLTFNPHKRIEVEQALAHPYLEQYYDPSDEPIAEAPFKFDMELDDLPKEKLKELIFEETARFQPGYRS

For `CC(=O)O[C@H]1C(=O)[C@@]2(C)[C@H]([C@H](OC(=O)c3ccccc3)[C@]3(O)C[C@H](OC(=O)[C@H](O)[C@@H](NC(=O)c4ccccc4)c4ccccc4)C(C)=C1C3(C)C)[C@]1(OC(C)=O)CO[C@@H]1C[C@@H]2O` [PACLITAXEL], the Activity [1] was 10 - 15%, the Activity [2] was 10 - 15% and the Activity [3] was 10 - 15%.

`CC1=CC(=O)c2c(O)cccc2C1=O` [PLUMBAGIN] was tested, and the inhibition [4] was “Active”, the inhibition [5] was “Active” and the Activity [6] was 15%. For the same compound, the Activity [7] was “Active”, the CI [8] was 0.6 and the CI [9] was 0.5 - 1. For the same compound, the IC50 [10] was 3.5 µM, the CI [11] was 0.9 and the Activity [12] was 20%. For the same compound, the Activity [13] was 20%, the Activity [14] was 35% and the Activity [15] was “Active”. For the same compound, the inhibition [16] was “Active”, the inhibition [17] was “Active” and the inhibition [18] was “Active”. For the same compound, the Activity [19] was “Active”, the inhibition [20] was “Active” and the Activity [21] was 25%. For the same compound, the Activity [22] was 20%, the inhibition [23] was “Active” and the inhibition [24] was “Active”. For the same compound, the Activity [25] was 10%, the inhibition [26] was “Active” and the inhibition [27] was “Active”. For the same compound, the IC50 [28] was 3.5 µM.
